Assay results taken from ChEMBL document CHEMBL1152447, “Benzothiopyranoindole-based antiproliferative agents: synthesis, cytotoxicity, nucleic acids interaction, and topoisomerases inhibition properties” (J Med Chem, 2009).
Activity calls are given as the source filed them. The rule behind the calls is not given here.

Tests used:
[1] = test system: HeLa; assay: Cytotoxicity against human HeLa cells after 72 hrs by trypan blue assay; type: functional, cell-based
Summary of the method: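 HeLa cells grown in Nutrient Mixture F-12 with 10% heat-inactivated FCS at 37 °C, 5% CO2. Seeded at 4 × 10^4 per well for 24 h, then medium replaced with fresh medium containing test agents for 72 h. Viability by trypan blue. IC50 is the concentration reducing cell number by 50% versus control.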

[2] = test system: HL-60; assay: Cytotoxicity against human HL60 cells after 72 hrs by trypan blue assay; type: functional, cell-based; conditions: HL-60, 72 h
Summary of the method: (§1)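 Cells seeded at 4 × 10^4 per well and cultured 24 h at 37 °C in 5% CO2. Test agents then added to the complete medium for a further 72 h. Viable cells counted by trypan blue. IC50 is the concentration giving 50% fewer cells than control cultures. HL-60 grown in RPMI 1640 + 15% heat-inactivated FCS; HL-60/MX2 grown in RPMI 1640 + 10% heat-inactivated FCS.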

[3] = target: DNA topoisomerase 2-alpha (Homo sapiens) (UniProt P11388); assay: Inhibition of human recombinant topoisomerase 2 relaxation activity assessed as supercoiled pBR322 DNA
Summary of the method: (§2)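 Human recombinant topoisomerase IIα (1 U) relaxation of supercoiled pBR322 (0.25 μg) with compound, 60 min at 37 °C. Stopped with SDS/proteinase K (50 μg/mL, 30 min, 37 °C). Products separated on 1% agarose, stained with ethidium bromide 1 μg/mL, UV imaging. Inhibition judged by retained supercoiled DNA. Gels representative of three experiments.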

[4] = Stabilization of supercoiled pBR322 DNA-human recombinant topoisomerase 2 complex assessed as reduction in linear DNA formation at 20 uM
[5] = target: T1, Topoisomerase I (Bos taurus) (UniProt Q2HPH0); assay: Inhibition of calf thymus topoisomerase 1-mediated supercoiled pBR322DNA relaxation activity at 10 uM
T1 sequence (whole entry): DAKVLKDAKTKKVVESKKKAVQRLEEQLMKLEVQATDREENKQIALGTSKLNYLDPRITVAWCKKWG
Summary of the method: (§3)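 Calf thymus topoisomerase I (2 U) incubated with supercoiled pBR322 (0.25 μg) and compound for 60 min at 37 °C. Stopped with SDS stop buffer plus 50 μg/mL proteinase K for 30 min at 37 °C. Run on 1% agarose, stained with ethidium bromide 1 μg/mL in TAE, imaged under UV. Gels representative of three experiments.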

[6] = test system: HL-60; assay: Ratio of IC50 for mitoxantrone-resistant human HL60/MX2 cells to IC50 for human HL60 cells
[7] = test system: Nucleic Acid; assay: Binding affinity to salmon testes DNA assessed as negative dichroic signal at 0.04 drug to DNA ratio by LD spectra; type: nucleic-acid assay; conditions: Salmonidae
Summary of the method: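 LD spectra of salmon testes DNA (1.9 × 10^-3 M) in ETN buffer (10 mM TRIS, 10 mM NaCl, 1 mM EDTA, pH 7) at 25 °C over several [drug]/[DNA] ratios. Orientation by shear gradient of 500-700 rpm; each spectrum accumulated four times.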

[8] = Cytotoxicity against human mitoxantrone-resistant HL60/MX2 cells after 72 hrs by trypan blue assay; type: functional, cell-based; conditions: HL60/MX2, 72 h; summary of the method: as §1
[9] = target: DNA topoisomerase 2-alpha (Homo sapiens) (UniProt P11388); assay: Inhibition of human recombinant topoisomerase 2 relaxation activity assessed as supercoiled pBR322 DNA at 5 uM; summary of the method: as §2
[10] = Stabilization of supercoiled pBR322 DNA-human recombinant topoisomerase 2 complex assessed as reduction in linear DNA formation at 5 uM
[11] = target: T1, Topoisomerase I (Bos taurus); assay: Inhibition of calf thymus topoisomerase 1-mediated supercoiled pBR322DNA relaxation activity; summary of the method: as §3
[12] = Stabilization of supercoiled pBR322 DNA-human recombinant topoisomerase 2 complex assessed as reduction in linear DNA formation at 10 uM
[13] = target: DNA topoisomerase 2-alpha (Homo sapiens) (UniProt P11388); assay: Inhibition of human recombinant topoisomerase 2 relaxation activity assessed as supercoiled pBR322 DNA at 2.5 uM; summary of the method: as §2
[14] = target: DNA topoisomerase 2-alpha (Homo sapiens) (UniProt P11388); assay: Inhibition of human recombinant topoisomerase 2 relaxation activity assessed as supercoiled pBR322 DNA at 8 uM; summary of the method: as §2
[15] = Stabilization of supercoiled pBR322 DNA-human recombinant topoisomerase 2 complex assessed as reduction in linear DNA formation at 8 uM
[16] = target: DNA topoisomerase 2-alpha (Homo sapiens) (UniProt P11388); assay: Inhibition of human recombinant topoisomerase 2-mediated end-labeled DNA cleavage in absence of ATP at 5 uM
[17] = Stabilization of supercoiled pBR322 DNA-human recombinant topoisomerase 2 complex assessed as reduction in linear DNA formation
[18] = target: DNA topoisomerase 2-alpha (Homo sapiens) (UniProt P11388); assay: Inhibition of human recombinant topoisomerase 2-mediated end-labeled DNA cleavage in absence of ATP at 200 uM

Chain of DNA topoisomerase 2-alpha (Homo sapiens) (P11388 whole entry): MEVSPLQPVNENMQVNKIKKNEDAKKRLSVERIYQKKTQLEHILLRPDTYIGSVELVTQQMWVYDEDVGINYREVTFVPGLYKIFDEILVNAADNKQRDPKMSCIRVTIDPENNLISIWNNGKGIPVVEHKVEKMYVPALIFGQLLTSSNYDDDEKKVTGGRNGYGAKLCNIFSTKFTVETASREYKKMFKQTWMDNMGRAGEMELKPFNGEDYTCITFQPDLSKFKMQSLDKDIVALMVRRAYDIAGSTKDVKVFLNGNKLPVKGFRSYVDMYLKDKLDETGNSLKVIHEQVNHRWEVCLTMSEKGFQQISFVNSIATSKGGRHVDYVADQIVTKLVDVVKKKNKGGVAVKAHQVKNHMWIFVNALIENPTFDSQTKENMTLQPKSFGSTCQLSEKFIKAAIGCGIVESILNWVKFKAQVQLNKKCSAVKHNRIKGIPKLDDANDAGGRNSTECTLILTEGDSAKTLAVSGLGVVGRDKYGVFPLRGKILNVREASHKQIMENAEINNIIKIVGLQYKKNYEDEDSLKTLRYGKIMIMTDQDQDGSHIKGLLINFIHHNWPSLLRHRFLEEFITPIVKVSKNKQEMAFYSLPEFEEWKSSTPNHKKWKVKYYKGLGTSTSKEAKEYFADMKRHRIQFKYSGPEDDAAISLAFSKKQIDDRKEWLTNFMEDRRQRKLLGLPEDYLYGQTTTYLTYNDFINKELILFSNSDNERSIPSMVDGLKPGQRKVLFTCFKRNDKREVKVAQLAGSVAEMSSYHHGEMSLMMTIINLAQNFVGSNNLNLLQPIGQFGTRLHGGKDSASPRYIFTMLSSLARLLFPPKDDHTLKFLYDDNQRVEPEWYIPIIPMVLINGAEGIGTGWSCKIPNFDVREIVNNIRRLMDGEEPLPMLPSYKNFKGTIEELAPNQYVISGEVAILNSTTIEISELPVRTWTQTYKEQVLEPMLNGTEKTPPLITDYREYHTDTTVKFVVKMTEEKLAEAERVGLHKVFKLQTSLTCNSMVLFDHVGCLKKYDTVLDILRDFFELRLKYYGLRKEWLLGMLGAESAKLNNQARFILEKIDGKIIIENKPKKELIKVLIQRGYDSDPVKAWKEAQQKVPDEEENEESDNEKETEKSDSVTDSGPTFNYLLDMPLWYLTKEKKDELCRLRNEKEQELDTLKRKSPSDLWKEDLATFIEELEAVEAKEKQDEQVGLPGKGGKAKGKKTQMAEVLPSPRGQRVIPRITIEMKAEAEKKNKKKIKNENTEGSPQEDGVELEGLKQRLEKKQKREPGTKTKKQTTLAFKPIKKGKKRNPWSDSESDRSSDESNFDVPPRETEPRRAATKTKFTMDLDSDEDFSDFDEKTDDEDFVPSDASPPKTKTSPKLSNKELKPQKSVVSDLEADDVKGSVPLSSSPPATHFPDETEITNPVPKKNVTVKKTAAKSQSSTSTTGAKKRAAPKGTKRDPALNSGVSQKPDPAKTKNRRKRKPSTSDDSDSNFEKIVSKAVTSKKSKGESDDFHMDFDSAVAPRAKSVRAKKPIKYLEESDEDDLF

Compound | IC50 [1] [µM] | IC50 [2] [µM] | other results
CN(C)CCCn1c2ccccc2c2sc3cc(Cl)ccc3c(=O)c21 | 14.1 | 7.19 | –
COc1ccc2c(=O)c3c(sc2c1)c1cc(Cl)ccc1n3CCCN(C)C | 1.85 | 1.07 | –
CCN(CC)CCCn1c2ccc(Cl)cc2c2sc3cc(OC)ccc3c(=O)c21 | 1.68 | 1.02 | –
CCN(CC)CCn1c2ccccc2c2sc3cc(Cl)ccc3c(=O)c21 | 4.33 | 3.21 | –
CCN(CC)CCCn1c2ccccc2c2sc3cc(Cl)ccc3c(=O)c21 | 2.91 | 2.64 | –
COc1ccc2c(=O)c3c(sc2c1)c1ccccc1n3CCN(C)C | 1.3 | 0.41 | Activity [3]: Dose-dependent effect; Activity [4]: Active; Activity [5]: Active; Ratio IC50 [6]: 6; Activity [7]: Active; IC50 [8]: 2.35 µM; Activity [9]: Active; Activity [10]: Active; Activity [11]: Dose-dependent effect; Activity [12]: Active; Activity [13]: Active
CCN(CC)CCCn1c2ccc(OC)cc2c2sc3cc(OC)ccc3c(=O)c21 | 2.5 | 1.5 | –
CCN(CC)CCn1c2ccccc2c2sc3cc(OC)ccc3c(=O)c21 | 2.7 | 1.8 | Activity [7]: Active; Activity [13]: Active
COc1ccc2c(=O)c3c(sc2c1)c1cc(OC)ccc1n3CCCN(C)C | 2.6 | 1.35 | –
COc1ccc2c(=O)c3[nH]c4ccccc4c3sc2c1 | > 20 | > 20 | Activity [7]: Active; Activity [13]: Active
Cc1c2ccncc2c(C)c2c1[nH]c1ccccc12 [ELLIPTECINE] | 0.29 | 0.66 | –
COc1cc(NS(C)(=O)=O)ccc1Nc1c2ccccc2nc2ccccc12 | – | – | Activity [14]: Active; Activity [15]: Active
COc1ccc2c(=O)c3c(sc2c1)c1cc(Cl)ccc1n3CCN(C)C | 1.82 | 1.17 | –
CCN(CC)CCn1c2ccc(Cl)cc2c2sc3cc(OC)ccc3c(=O)c21 | 1.12 | 0.71 | –
COc1ccc2c(=O)c3[nH]c4ccc(OC)cc4c3sc2c1 | > 20 | > 20 | –
CCN(CC)CCn1c2ccc(OC)cc2c2sc3cc(OC)ccc3c(=O)c21 | 2.3 | 1.1 | –
CN(C)CCn1c2ccccc2c2sc3cc(Cl)ccc3c(=O)c21 | 1.53 | 1.31 | –
COc1ccc2c(=O)c3c(sc2c1)c1cc(OC)ccc1n3CCN(C)C | 2.15 | 0.66 | Activity [3]: Dose-dependent effect; Activity [16]: Active; Activity [17]: inactive; Activity [9]: Active; Activity [18]: Active; Activity [13]: Active
COc1ccc2c(=O)c3[nH]c4ccc(Cl)cc4c3sc2c1 | > 20 | > 20 | –
O=c1c2ccc(Cl)cc2sc2c1[nH]c1ccccc12 | > 20 | > 20 | –
COc1ccc2c(=O)c3c(sc2c1)c1ccccc1n3CCCN(C)C | 2.9 | 1.9 | Activity [13]: Active
CCN(CC)CCCn1c2ccccc2c2sc3cc(OC)ccc3c(=O)c21 | 3.9 | 2.4 | Activity [7]: Active; Activity [13]: Active
